ABCG2 inh – ABCG2 efflux pump inhibitors, primary screen, multiplex with ABCB1, IgMXP3 cells, flow cytometry; Broad substrate specificity ATP-binding cassette transporter ABCG2 (Homo sapiens), Q9UNQ0; JC-1 efflux; inhibition, % at 6.6 µM; actives 0.1% (n = 190,000);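 active = inhibition above 80%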;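 note: 0% = DMSO and 100% = nicardipine control wells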
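material = IgMXP3 (ABCG2) plus far-red-tagged CCRF-Adr (ABCB1) cells | amount = 3 million cells/mL, equal mix of both lines | also added = JC-1 transporter substrate | dosing = one concentration, 6.6 µM final | schedule = 10 min at 25 °C | measured by = flow cytometric JC-1 green MFI at 530 nm | read-out basis = percent efflux inhibition, scaled nicardipine 100% to DMSO 0%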
Calb biofilm kill – clotrimazole potentiators killing C. albicans biofilm, primary screen, 4-compound mixtures. C. albicans biofilm persisters + clotrimazole, fluorescence viability; primary screen in compound mixtures of four per well. inhibition, % at 7.6 µM. actives 0.02% (n = 120,000). AID 1242, 2008;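 active = inhibition above 30.3% in the primary screen of four-compound pools, then above 30% when the compound was retested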;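 note: compounds exposed to preformed 24 h biofilms for 48 h; 0% = untreated biofilm control and 100% = clotrimazole plus chlorhexidine kill blank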
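Test system: C. albicans biofilms. Buffer or medium: RPMI/MOPS medium, pH 7.0. Timing: 48 h compound exposure at 37 °C. Technique: Alamar Blue fluorescence. Evaluation: percent inhibition of biofilm viability.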
ABCB1 block – ABCB1 efflux pump inhibitors, primary screen, cell-based, multiplex, flow cytometry, ABCG2 counter-screen; actives 0.067% (n = 190,000); CCRF-Adr cells, JC-1 efflux; inhibition, % at 6.6 µM; in the data active = inhibition above about 40%;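 note: 0% = vehicle and 100% = reference inhibitor; higher value means more JC-1 retained so stronger ABCB1 efflux block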
TRPML3 ag – human TRPML3 channel agonists, primary screen, cell-based, HEK293 TRPML3-YFP, Fluo-8 calcium fluorescence, 3 µM. Mucolipin-3 (Homo sapiens), Q8TDD5. 100% = the carbachol control signal. activation, % at 3 µM. actives 0.29% (n = 220,000). AID 1448, 2008;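 active = activation above its plate's cutoff, the mean activation of the plate's test wells plus 3 SD, cut at about 12% in these data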;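 note: 0% = DMSO only wells and 100% = carbachol wells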
Target sequence (Q8TDD5 whole entry, looked up): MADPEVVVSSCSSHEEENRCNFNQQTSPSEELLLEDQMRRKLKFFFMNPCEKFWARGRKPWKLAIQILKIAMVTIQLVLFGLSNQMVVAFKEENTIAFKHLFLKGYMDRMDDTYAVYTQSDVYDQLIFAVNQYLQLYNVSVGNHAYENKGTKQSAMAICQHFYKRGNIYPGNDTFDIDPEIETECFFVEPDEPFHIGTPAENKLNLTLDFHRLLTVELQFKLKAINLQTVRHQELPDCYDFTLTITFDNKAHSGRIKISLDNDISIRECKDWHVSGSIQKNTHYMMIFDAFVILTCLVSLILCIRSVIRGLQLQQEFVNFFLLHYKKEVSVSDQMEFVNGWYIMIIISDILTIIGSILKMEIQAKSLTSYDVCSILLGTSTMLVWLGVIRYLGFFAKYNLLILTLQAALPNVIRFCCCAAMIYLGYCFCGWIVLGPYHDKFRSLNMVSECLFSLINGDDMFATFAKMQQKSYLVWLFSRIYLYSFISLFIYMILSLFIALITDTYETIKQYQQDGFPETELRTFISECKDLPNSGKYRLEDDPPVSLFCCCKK
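Material: TRPML3-YFP stable HEK293 cells | Dosing: One concentration, 3 µM nominal, 0.3% DMSO | Timing: 125 s total fluorescence read per well | Technique: Fluo-8 calcium dye fluorescence, ex 470-495, em 515-575 nm | Measure: Percent activation from peak-to-basal fluorescence ratio, scaled between DMSO and carbachol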
ROMK primary – ROMK potassium channel modulators, primary screen, cell-based, thallium flux, MLSMR library; Tet-inducible ROMK, thallium flux fluorescence; actives lie on both sides; B-score at 10 µM; actives 2% (n = 130,000); AID 1918, 2009;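 active = signal ratio slope over the read window, or its plate-corrected B-score, at least 3 SD from the plate mean, either direction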;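 note: B-score of the F/F0 ratio slope over 7 to 12 s after thallium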
TRPN1 ag – zebrafish TRPN1 channel agonists, primary screen, cell-based, HEK293, calcium fluorescence. transient receptor potential cation channel N1 (TRPN1/NompC), Danio rerio. HEK293 zebrafish TRPN1-YFP, Fluo-8 calcium fluorescence; 100% = response to 87 µM carbachol. activation, % at 3 µM. actives 0.18% (n = 220,000);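 active = activation above its plate's cutoff, the mean activation of test wells on that plate plus 3 SD, cut at about 19% in these data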;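 note: 0% = DMSO alone and 100% = 87 µM carbachol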
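System: zebrafish TRPN1-YFP in HEK293 cells / Dosing: 3 µM single point / Timing: dye loading 1 h at 37 °C, then 30 min room temperature / Signal: Fluo-8 calcium fluorescence, excitation 470-495 nm, emission 515-575 nm / Read-out basis: percent activation from peak over basal fluorescence ratio, control-normalized / Control set: high carbachol 87 µM, low DMSO alone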
ROMK hit retest – ROMK channel modulator hit retest, confirmation, cell-based, thallium flux, duplicate, resupplied hits; shares compounds with ROMK primary; fluorescence ratio; active compounds read low; normalized thallium flux (F/F0 slope) at 10 µM; actives 54% (n = 3,000); AID 1917, 2009;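 active = Flux at 10 µM at least 3 SD below or above vehicle control mean in one or both replicates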
An asterisk follows results filed as active; ? = inconclusive; nt = not tested or not shown. This excerpt belongs to a sample that is enriched for hits.

SMILES | ABCG2 inh | Calb biofilm kill | ABCB1 block | TRPML3 ag | ROMK primary | TRPN1 ag | ROMK hit retest
Nc1nc(SCC(=O)NCc2ccccc2)[nH]c(=O)c1NC(=O)c1ccccc1F | -0.3 | 8.0 | -0.1 | 1.1 | -0.284 | 1.2 | nt
COc1ccc(C(=O)C[n+]2cccc(C)c2C)cc1[N+](=O)[O-] | 0.3 | 9.4 | 0.0 | 1.1 | nt | 0.8 | nt
Cc1cccc(NC(=O)CSc2cc(C)c(C#N)c3nc4ccccc4n23)c1 | nt | 21.4 | nt | -0.6 | nt | -1.7 | nt
O=C(CCC1CCCN(C(=O)c2ccsc2)C1)NCc1ccc(F)c(F)c1 (centres undefined) | 3.8 | 12.6 | -1.0 | -0.4 | 0.0324 | -1.5 | nt
CCOC(=O)C1=C(C)NC(SC)=C(C#N)C1CC(C)C (centres undefined) | nt | 11.9 | nt | -0.6 | 2.5* | -1.1 | 0.0798
CN(CCc1nc2ccc(Cl)cc2[nH]1)Cc1nc(CC2CC2)no1 | 12.4 | 14.8 | 0.3 | 0.1 | nt | 0.6 | nt
CCOc1cc(C)c(Cl)cc1S(=O)(=O)NC1CC(C)(C)NC(C)(C)C1 | -0.8 | 13.0 | -0.9 | 1.0 | -3.66* | 1.3 | 0.0645*
COc1ccc(C(C[N+](=O)[O-])c2c(-c3ccccc3)cc3ccccn23)cc1 (centres undefined) | 12.2 | nt | 0.3 | 0.8 | -3.66* | -1.4 | 0.0842
Cc1cccc(OCCCCNCc2ccccc2)c1 | 1.1 | 11.3 | 1.4 | 0.3 | -1.33* | -0.9 | 0.0617*
CN(C)C(=S)c1ccc(N(C)C)cc1 | 3.9 | 9.3 | -0.1 | 1.2 | nt | 0.8 | nt
CC(=O)Nc1cccc(C(=O)/C=C/c2ccc(C)cc2)c1 | 35.2 | 13.8 | 0.8 | 0.1 | nt | 1.4 | nt
CC(C)c1ccc2c(c1)CCC1C(C)(CN)CCCC21C (centres undefined) | nt | 1.6 | nt | 1.5 | nt | 1.6 | 0.0401*
CCOC(=O)C(CC)Sc1nnc(COc2ccc(C)cc2)n1-c1ccccc1 (centres undefined) | 1.5 | 3.5 | 1.0 | -0.6 | -4.51* | -2.0 | 0.066*
COc1cc(CO)ccc1Oc1nc2ccccc2n2cnnc12 | nt | 21.9 | nt | 0.8 | nt | -1.1 | nt
CCN(CC)S(=O)(=O)c1ccc(N2CCOCC2)c(NC(=O)c2cccc3ccccc23)c1 | 14.1 | 17.0 | 4.3 | -0.3 | nt | 1.1 | nt
CCN(CC)CCNc1ccc2nnc(CCNS(=O)(=O)c3ccc(C)cc3)n2n1 | 0.7 | 12.1 | 0.0 | 0.9 | -1.29 | 0.6 | nt
COC(=O)c1ccc(Cl)c(NC(=O)CN(c2ccccc2)S(=O)(=O)c2ccc(OC)cc2)c1 | 36.1 | 18.2 | 3.4 | 0.1 | nt | 1.8 | nt
CCN(CC)c1ccc(C=C2C(=O)OC(c3ccccc3)OC2=O)cc1 (centres undefined) | 22.2 | 14.9 | 5.4 | 0.9 | 0.685 | 0.2 | nt
O=C(CN1CCc2ccccc21)NC(=O)NC1CCCCC1 | nt | 14.2 | nt | 2.6 | nt | 2.3 | nt
Cc1cccc(OCCCCCNCCO)c1 | nt | nt | nt | -0.1 | -0.00354 | 1.4 | nt
C/C(CC(=O)Nc1cccnc1)=N\NC(=O)C(C)Oc1ccc(Cl)cc1Cl (centres undefined) | nt | 4.0 | nt | 0.5 | nt | -2.4 | nt
Cc1ccc(S(=O)(=O)Nc2cc(NC(=O)CN3CCOCC3)ccc2Cl)cc1 | 0.6 | nt | -0.1 | 0.6 | nt | 0.2 | 0.0883
O/N=C1\CCCc2oc3c(c21)CCCC3 | 0.2 | nt | 0.1 | -0.4 | nt | -1.9 | 0.0644*
NC(=O)C1CCN(C(=O)c2ccc3c(=O)n(Cc4ccco4)c(SCC(=O)c4ccc(F)cc4)nc3c2)CC1 | -0.8 | 25.0 | -0.3 | 0.3 | 2.78* | -0.9 | 0.0917
O=C(/C=C\c1ccco1)Oc1cccc2cccnc12 | -0.2 | -3.5 | -0.4 | -0.3 | -21.9* | -1.0 | 0.0857
SMILES | ABCG2 inh | Calb biofilm kill | ABCB1 block | TRPML3 ag | ROMK primary | TRPN1 ag | ROMK hit retest
COc1ccc2nc(SCC(=O)Nc3cc(OC)c(OC)cc3C(=O)O)c(C)cc2c1 | -0.3 | 11.1 | 0.0 | 0.9 | 0.988 | 0.2 | nt
CCCCN(CC)S(=O)(=O)c1ccc(C(=O)N(CCCN(C)C)c2nc3cc(C)cc(C)c3s2)cc1 | 3.2 | 21.4 | 1.7 | 1.7 | -3.75* | 0.5 | 0.0536*
Cc1oc(-c2ccccc2F)nc1CN1CCC(C(=O)NCCC2=CCCCC2)CC1 | 2.5 | nt | 1.3 | 0.5 | -5.39* | 1.0 | 0.0558*
Cc1ccc(C(C(=O)NC2CCCCC2)N(Cc2ccco2)C(=O)Cc2c[nH]c3ccccc23)o1 (centres undefined) | 1.0 | nt | 1.0 | -1.1 | nt | -1.4 | ?
O=C(COC(=O)c1nc(Cl)ccc1Cl)Nc1ccc2c(c1)OCO2 | 1.4 | 10.6 | 0.1 | 0.1 | -1.7* | -1.2 | 0.0796
O=c1nc(/C=C/c2ccc(-c3ccc(F)cc3)o2)cc(C(F)(F)F)[nH]1 | 39.0 | nt | 2.8 | 1.7 | nt | 0.8 | nt
Clc1ccc(OCCCNCc2ccccc2)c(Br)c1 | 0.6 | nt | 0.5 | 1.6 | -2.95* | 0.2 | 0.0635*
Oc1cccc2ccc(Nc3ccccn3)nc12 | 4.2 | nt | 0.5 | 2.9 | 1.12 | 2.4 | nt
Cc1ccc(CNC(=O)Cn2ccc3ccccc3c2=O)o1 | 3.8 | nt | 0.7 | 1.4 | nt | 0.0 | 0.0733
COC(=O)C(CO)NC(=O)C(C)NC(=O)CNC(=O)OCc1ccccc1 (centres undefined) | 0.1 | 9.9 | 0.0 | -0.4 | 0.258 | -0.1 | nt
N#CC(C#N)=C1C=CC=CN1/C(=C\c1ccccc1)C(=O)c1cccs1 | 15.8 | 10.7 | -1.2 | 0.7 | nt | -1.4 | 0.0567*
CCCNC(=O)COC(=O)/C(C#N)=C/c1cc(C)n(CCC)c1C | 4.7 | 11.8 | 1.2 | 0.6 | -0.129 | 1.4 | nt
CC(=O)NC(N(C#N)c1nc(Cl)nc(N(C)C)n1)C(Cl)(Cl)Cl (centres undefined) | nt | 16.3 | nt | 1.2 | -0.461 | -0.6 | nt
